Source: PubChem
PP1 inh: counter-screen for PP5 inhibitors: inhibitors of human PP1-alpha. 320,000 compounds, 0.9% hits. inhibition, % at 6.7 µM. P62136. AID 2235. purified PP1alpha, OMFP fluorescence;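 active = inhibition above the mean inhibition of all tested compounds plus 3 SD, computed separately for each screening campaign, cut at about 15% in these data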
T cruzi inh: T. cruzi replication inhibition | AID 1885 | 300,000 compounds, 1.4% hits | T. cruzi beta-gal in NIH3T3, luminescence, 90 h | inhibition, % (test concentration not listed);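 active = mean inhibition across valid replicates above about 55%, limit read from the data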;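 also: signal also drops with host cell toxicity which is not excluded here; 0% = plate median of DMSO wells and 100% = zero luminescence signal; higher percent means less beta-gal luminescence so fewer parasites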
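Assay system: NIH/3T3 host cells with β-galactosidase reporter T. cruzi; input: 5,000 host fibroblasts per well; compound: single 50 nL compound addition per well in DMSO; timing: ≥90 h infection period, 3 h prior cell attachment; measured by: GalScreen β-gal luminescence, detergent lysis, 60 min; evaluation: percent inhibition of parasite-derived β-gal signal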
p-CIP stab down: lowers stability of the mouse p/CIP coactivator protein | Q05BA5 | F442A p/CIP-EGFP cells, EGFP fluorescence, 16 h | 290,000 compounds, 0.01% hits | decrease of EGFP signal, % at 10 µM;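 active = EGFP signal decrease of at least 30% at 10 µM or well 3 SD below plate mean, unless failing retest; inactive = the rest, including hits failing retest or dose response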
UBC13 polyUb: blocks human UBC13 polyubiquitin chain formation; TR-FRET; AID 485273; inhibition, % at 20 µM; 330,000 compounds, 0.47% hits; in the data active = inhibition above about 45%, passing the limit was not always enough
AI-2 QS mod: modulators of Vibrio harveyi AI-2 quorum sensing system; Vibrio harveyi JMH597 AI-2 luminescence/OD600 ratio, 9 h; hits give low values; strain lacks LuxN and CqsS sensors; 0 = neutral-control median; activity change, % at 7.5 µM; 300,000 compounds, 0.4% hits; AID 2094; in the data active = activity change below about -75%, passing the limit was not always enough;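 also: luminescence divided by OD600 gain over 9 h not by final OD600 alone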
PP1 confirm: human PP1 phosphatase inhibition, confirmation | shares compounds with PP1 inh | purified PP1alpha, OMFP substrate fluorescence | inhibition, % at 6.7 µM | 1,900 compounds, 52% hits;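 active = mean PP1 inhibition above a set limit taken from the earlier primary screen, cut at about 15% in these data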
PP5 inh counter: counter-screen for PP1 inhibitors: human PP5 phosphatase inhibition | shares compounds with PP1 inh | purified PP5c, OMFP fluorescence | inhibition, % at 6.7 µM | 1,900 compounds, 4% hits;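 active = mean PP5 inhibition over triplicate wells above about 9.5% taken from the earlier PP1 screen, limit read from the data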
Target sequence (P53041 whole entry, looked up): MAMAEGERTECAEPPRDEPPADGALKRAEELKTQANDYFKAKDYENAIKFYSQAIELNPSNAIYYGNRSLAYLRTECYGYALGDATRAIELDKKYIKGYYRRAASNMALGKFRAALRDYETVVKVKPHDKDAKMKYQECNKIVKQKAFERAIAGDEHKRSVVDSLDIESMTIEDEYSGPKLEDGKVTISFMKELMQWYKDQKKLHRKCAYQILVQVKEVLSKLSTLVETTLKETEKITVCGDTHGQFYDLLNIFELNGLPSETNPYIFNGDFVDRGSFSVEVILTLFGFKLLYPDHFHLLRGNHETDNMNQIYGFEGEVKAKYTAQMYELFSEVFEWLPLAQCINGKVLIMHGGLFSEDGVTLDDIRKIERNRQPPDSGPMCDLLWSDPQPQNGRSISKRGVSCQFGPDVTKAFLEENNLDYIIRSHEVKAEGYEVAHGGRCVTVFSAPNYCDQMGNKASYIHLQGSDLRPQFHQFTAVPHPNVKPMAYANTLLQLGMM
Active calls of the source: *; x = no result shown. Most compounds without a hit are left out; they make up all but 2.8% or so of the library.

SMILES	PP1 inh	T cruzi inh	p-CIP stab down	UBC13 polyUb	AI-2 QS mod	PP1 confirm	PP5 inh counter
COc1ccc(OCCOC(=O)C(C)NS(=O)(=O)c2ccc(NC(C)=O)cc2)cc1 (stereo unspecified)	-3	x	x	-11	x	x	x
COc1cc(OC)c(OC)cc1CN1CCN(Cc2cccn2C)CC1	18*	4	5	-2	-4	4	5
COn1c(-c2ccc(Cl)cc2)nc2ncccc21	-3	-3	-2	8	25	x	x
CCOC(=O)c1sc2nc3c(SCC(=O)O)cc(C(=O)c4cc(F)ccc4O)cn3c(=O)c2c1C	61*	-3	-16	x	26	48*	-3
COc1ccc(NC(=O)NNC(=O)c2ccc(-c3ccccc3)cc2)cc1	28*	-4	-2	-1	22	22*	-6
CCCn1c(=O)c(C(=O)NNS(=O)(=O)c2ccc(Cl)cc2)c(O)c2ccccc21	22*	-2	8	0	33	16*	-4
C/C=C\C(=O)Nc1cccc(C2=NOC3(C2)C[C@@H](C(N)=O)N(C(=O)CC(c2ccccc2)c2ccccc2)C3)c1 (stereo partly specified)	0	13	-10	-9	-7	x	x
O=S(=O)(Nc1cnc2ccccc2c1)N1CCCCCC1	-2	-12	5	4	21	x	x
CC(=O)c1ccccc1NS(=O)(=O)c1ccccc1Cl	1	-5	-14	0	-1	x	x
COc1ccc2c(c1)CCC/C2=N\Nc1nc(C(=O)NN)cs1	22*	-8	-10	-10	19	9	-4
Cc1ccc(CNC(=O)c2ccc(N3CCC4(CC3)CC(c3ccccc3)=NO4)c(NC(=O)c3ccco3)c2)cc1	20*	51	2	-4	27	16*	-2
CCCCCCSc1cc(-c2nc3cc(C)ccn3c2NCCCC)ccc1OC	26*	33	x	42	20	7	-2
CC(=O)Nc1ccc(NC(=O)COC(=O)c2ccccn2)cc1	6	10	-3	3	15	x	x
COc1ccc(NC(C)=O)cc1NC(=O)C1CCN(C(=O)Nc2ccccc2)CC1	-4	1	x	-1	10	x	x
O=C1NC(Cc2ccccc2)c2nc3ccc(F)cc3c(=O)n2-c2cc(Cl)ccc21 (stereo unspecified)	x	x	x	12	x	x	x
COc1ccc(-c2nn(C)c(=O)c3ccccc23)cc1NC(=O)Cn1nc(-c2ccccc2)c2ccccc2c1=O	24*	44	-23	-3	5	18*	-2
Cn1c(=O)c(C(=O)CN2CCc3ccccc32)c(N)n(Cc2ccccc2)c1=O	22*	-9	-1	-16	40	-2	-1
COC(=O)c1sc(NC(=O)COc2cccnc2[N+](=O)[O-])c(C(=O)OC)c1C	27*	x	x	-23	x	15	0
O=C(CN1C(=O)/C(=C\C=C\c2ccccc2)SC1=S)Nc1ccc(F)cc1	23*	-10	-29	-23	53	13	-2
CCOC(=O)Cc1csc(NC(=O)c2sc3nc4cc(C)ccc4cc3c2N)n1	28*	5	-1	-32	12	33*	-2
Cc1ccc(N=Nc2ccc(O)cc2)c(Br)c1	3	5	-6	-17	7	x	x
CC(C)n1c(C(F)(F)F)nc2cc(C(=O)N3CCCCC3)ccc21	-3	-14	0	5	x	x	x
Cc1ccc(NC(=O)c2cc(NC(=O)c3ccco3)ccc2N2CCOCC2)cc1	-3	21	10	3	51	x	x
CCOC(=O)c1sc(-c2ccc(Cl)cc2)nc1O	25*	9	-7	4	26	18*	-3
Cc1ccc(C)c(NC(=O)COC(=O)CCNC(=O)c2ccco2)c1	-2	x	x	2	x	x	x
SMILES	PP1 inh	T cruzi inh	p-CIP stab down	UBC13 polyUb	AI-2 QS mod	PP1 confirm	PP5 inh counter
Cc1ccc(OCC(=O)NNC(=O)Cc2ccc(S(=O)(=O)N3CCOCC3)s2)cc1	-6	-9	x	-10	59	x	x
CCC(=O)Nc1ccc(C(=O)COC(=O)c2nc3nccc(C)n3n2)cc1	20*	x	x	-21	x	8	0
COc1cccc(/C=N/Nc2cc(N3CCOCC3)ncn2)c1O	25*	-9	-6	-13	-5	20*	-5
CC(=O)c1ccc(S(=O)(=O)N(C)CC(=O)N2CCCCCC2)cc1	2	-2	-4	-3	25	x	x
COc1cc(C(=S)N2CCOCC2)cc(OC)c1O	-1	7	-12	0	9	x	x
CN1CCc2nc3sc(C(=O)C45CC6CC(CC(C6)C4)C5)c(N)c3cc2C1	29*	x	-21	-3	x	7	1
C#CCOCCOCCOCCNc1nc(N2CCOCC2)nc(N2CCN(C(=O)[C@H]([C@@H](C)CC)n3cc(CCCN=C(N)N)nn3)CC2)n1	2	-18	-7	15	16	x	x
CC(C)(C)NC(=O)COC(=O)c1cc(F)c(F)cc1Cl	-3	-14	3	2	14	x	x
CCOC(=O)N1CCN(C(=O)C(=O)NN)CC1	-5	-9	-16	0	27	x	x
CC(Oc1ccccc1)C(=O)N=Nc1c(O)[nH]c2ccc(Br)cc12 (stereo unspecified)	18*	6	-6	-30	10	14	0
O=[N+]([O-])c1ccc(CCNc2cccc3ccccc23)c([N+](=O)[O-])c1	25*	36	-7	-34	20	24*	-2
O=C(NCc1nnc(SCC(=O)N2CCN(c3ccccc3)CC2)o1)c1c(F)cccc1Cl	1	2	-2	6	15	x	x
COc1cc(/C=C2\C(=N)N3N=C(S(C)(=O)=O)SC3=NC2=O)cc(OC)c1OCCOc1ccccc1C	30*	-10	10	-16	13	11	-1
CCc1ccc(Nc2n[n+](-c3ccccc3)c(-c3ccc(OC)c(Br)c3)s2)cc1	20*	38	3	5	25	13	7
O=C(N/N=C/c1ccc(O)c2ncccc12)c1cccc(Br)c1	21*	60*	-20	0	-57	18*	1
COc1ccc(OCC(=O)Nc2cc(-c3nn(C)c(=O)c4ccccc34)ccc2OC)cc1	1	17	-23	44	39	x	x
C=CCSc1nnc(CNC(=O)c2ccccc2C)n1C(C)C	-2	-4	-5	5	17	x	x
COc1cc(/C=N/NC(=O)CSc2cc(C)c(Br)cc2C)ccc1O	2	-7	9	5	14	x	x
COc1ccc(CNC(=O)C(=O)NCC2CCCN2S(=O)(=O)c2ccccc2)cc1 (stereo unspecified)	-6	15	x	2	8	x	x
CCNC(=O)c1ccccc1NC(=O)c1cccc(S(=O)(=O)N2CCOCC2)c1	-2	10	-10	-16	9	x	x
